{
  "source": "ChEMBL document CHEMBL4680226",
  "about": "“Design, synthesis, and evaluation of N-phenyl-4-(2-phenylsulfonamido)-benzamides as microtubule-targeting agents in drug-resistant cancer cells, displaying HDAC inhibitory response” (Eur J Med Chem, 2020)",
  "key": {"[1]": {"system": "KB", "test": "Antiproliferative activity against human KB cells incubated for 48 hrs by SRB assay", "type": "functional", "procedure,_shortened": "(§1)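 KB parental and resistant sublines kept in RPMI 1640 with 5% FBS at 37 °C, 5% CO2. Cells plated, left overnight, then given graded compound concentrations for 48 h. A time-zero plate was fixed with 10% TCA at dosing. Cells were stained with 0.4% SRB in 1% acetic acid, unbound dye washed off, bound dye dissolved in 10 mM Tris base, and absorbance read at 515 nm.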"}, "[2]": {"test": "Antiproliferative activity against human KB-VIN cells incubated for 48 hrs by SRB assay", "type": "functional", "conditions": "KBVIN", "procedure,_shortened": "as §1"}, "[3]": {"test": "Antiproliferative activity against human KB7D cells incubated for 48 hrs by SRB assay", "type": "functional", "procedure,_shortened": "as §1"}, "[4]": {"molecular_target": "Histone deacetylase 1 (Homo sapiens, UniProt Q13547)", "sequence (Q13547 whole entry, the tested form may be a part)": "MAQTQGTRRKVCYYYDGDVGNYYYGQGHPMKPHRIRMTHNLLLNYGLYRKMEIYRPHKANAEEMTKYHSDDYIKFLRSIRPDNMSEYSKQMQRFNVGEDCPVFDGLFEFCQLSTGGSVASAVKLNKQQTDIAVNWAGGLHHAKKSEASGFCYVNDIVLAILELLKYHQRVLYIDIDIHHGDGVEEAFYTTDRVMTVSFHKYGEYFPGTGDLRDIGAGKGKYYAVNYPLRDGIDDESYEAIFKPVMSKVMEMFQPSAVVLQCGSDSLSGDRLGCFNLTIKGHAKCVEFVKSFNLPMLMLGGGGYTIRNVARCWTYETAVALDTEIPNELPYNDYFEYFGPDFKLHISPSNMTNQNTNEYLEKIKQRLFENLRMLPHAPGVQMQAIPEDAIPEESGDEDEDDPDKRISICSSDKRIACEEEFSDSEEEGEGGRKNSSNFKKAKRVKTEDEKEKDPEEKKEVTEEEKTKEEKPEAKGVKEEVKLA", "test": "Inhibition of recombinant human full-length C-terminal FLAG-His tagged HDAC1 (1 to 482 residues) expressed in Sf21 insect cells using RHK-K(Ac)-AMC as substrate measured after 60 mins by fluorescence assay"}, "[5]": {"molecular_target": "Histone deacetylase 2 (Homo sapiens, UniProt Q92769)", "sequence (Q92769 whole entry, the tested form may be a part)": "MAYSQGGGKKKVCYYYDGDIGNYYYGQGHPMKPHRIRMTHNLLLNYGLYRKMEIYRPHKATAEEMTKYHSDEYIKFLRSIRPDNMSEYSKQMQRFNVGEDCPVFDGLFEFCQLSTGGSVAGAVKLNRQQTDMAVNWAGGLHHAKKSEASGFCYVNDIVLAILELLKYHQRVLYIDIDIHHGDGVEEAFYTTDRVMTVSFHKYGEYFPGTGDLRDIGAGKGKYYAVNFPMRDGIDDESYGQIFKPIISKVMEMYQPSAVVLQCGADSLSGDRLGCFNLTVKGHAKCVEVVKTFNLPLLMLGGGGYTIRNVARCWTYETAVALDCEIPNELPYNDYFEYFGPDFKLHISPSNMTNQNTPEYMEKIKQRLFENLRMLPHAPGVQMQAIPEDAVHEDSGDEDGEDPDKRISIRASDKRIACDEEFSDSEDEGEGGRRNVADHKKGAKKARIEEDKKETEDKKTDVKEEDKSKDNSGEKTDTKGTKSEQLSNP", "test": "Inhibition of recombinant human C-terminal GST-tagged HDAC2 (1 to 488 residues) expressed in baculovirus infected insect cells using RHKKAc-AMC as substrate measured after 60 mins by fluorescence assay"}, "[6]": {"molecular_target": "Histone deacetylase 3/Nuclear receptor corepressor 2 (HDAC3/NCoR2) (Homo sapiens, UniProt O15379)", "sequence (O15379 whole entry)": "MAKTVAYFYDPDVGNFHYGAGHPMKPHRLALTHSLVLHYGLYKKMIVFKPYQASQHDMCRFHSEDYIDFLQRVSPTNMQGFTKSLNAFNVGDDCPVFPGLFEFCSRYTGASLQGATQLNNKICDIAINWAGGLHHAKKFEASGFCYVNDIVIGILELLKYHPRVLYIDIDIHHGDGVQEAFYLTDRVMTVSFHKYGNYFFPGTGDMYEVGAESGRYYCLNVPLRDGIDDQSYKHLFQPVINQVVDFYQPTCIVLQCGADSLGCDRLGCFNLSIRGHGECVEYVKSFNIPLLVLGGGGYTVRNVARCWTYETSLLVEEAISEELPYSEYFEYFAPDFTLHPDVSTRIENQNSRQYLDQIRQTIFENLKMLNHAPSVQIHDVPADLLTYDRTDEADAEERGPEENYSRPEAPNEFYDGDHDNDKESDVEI", "sequence (Q9Y618 whole entry, further chain)": "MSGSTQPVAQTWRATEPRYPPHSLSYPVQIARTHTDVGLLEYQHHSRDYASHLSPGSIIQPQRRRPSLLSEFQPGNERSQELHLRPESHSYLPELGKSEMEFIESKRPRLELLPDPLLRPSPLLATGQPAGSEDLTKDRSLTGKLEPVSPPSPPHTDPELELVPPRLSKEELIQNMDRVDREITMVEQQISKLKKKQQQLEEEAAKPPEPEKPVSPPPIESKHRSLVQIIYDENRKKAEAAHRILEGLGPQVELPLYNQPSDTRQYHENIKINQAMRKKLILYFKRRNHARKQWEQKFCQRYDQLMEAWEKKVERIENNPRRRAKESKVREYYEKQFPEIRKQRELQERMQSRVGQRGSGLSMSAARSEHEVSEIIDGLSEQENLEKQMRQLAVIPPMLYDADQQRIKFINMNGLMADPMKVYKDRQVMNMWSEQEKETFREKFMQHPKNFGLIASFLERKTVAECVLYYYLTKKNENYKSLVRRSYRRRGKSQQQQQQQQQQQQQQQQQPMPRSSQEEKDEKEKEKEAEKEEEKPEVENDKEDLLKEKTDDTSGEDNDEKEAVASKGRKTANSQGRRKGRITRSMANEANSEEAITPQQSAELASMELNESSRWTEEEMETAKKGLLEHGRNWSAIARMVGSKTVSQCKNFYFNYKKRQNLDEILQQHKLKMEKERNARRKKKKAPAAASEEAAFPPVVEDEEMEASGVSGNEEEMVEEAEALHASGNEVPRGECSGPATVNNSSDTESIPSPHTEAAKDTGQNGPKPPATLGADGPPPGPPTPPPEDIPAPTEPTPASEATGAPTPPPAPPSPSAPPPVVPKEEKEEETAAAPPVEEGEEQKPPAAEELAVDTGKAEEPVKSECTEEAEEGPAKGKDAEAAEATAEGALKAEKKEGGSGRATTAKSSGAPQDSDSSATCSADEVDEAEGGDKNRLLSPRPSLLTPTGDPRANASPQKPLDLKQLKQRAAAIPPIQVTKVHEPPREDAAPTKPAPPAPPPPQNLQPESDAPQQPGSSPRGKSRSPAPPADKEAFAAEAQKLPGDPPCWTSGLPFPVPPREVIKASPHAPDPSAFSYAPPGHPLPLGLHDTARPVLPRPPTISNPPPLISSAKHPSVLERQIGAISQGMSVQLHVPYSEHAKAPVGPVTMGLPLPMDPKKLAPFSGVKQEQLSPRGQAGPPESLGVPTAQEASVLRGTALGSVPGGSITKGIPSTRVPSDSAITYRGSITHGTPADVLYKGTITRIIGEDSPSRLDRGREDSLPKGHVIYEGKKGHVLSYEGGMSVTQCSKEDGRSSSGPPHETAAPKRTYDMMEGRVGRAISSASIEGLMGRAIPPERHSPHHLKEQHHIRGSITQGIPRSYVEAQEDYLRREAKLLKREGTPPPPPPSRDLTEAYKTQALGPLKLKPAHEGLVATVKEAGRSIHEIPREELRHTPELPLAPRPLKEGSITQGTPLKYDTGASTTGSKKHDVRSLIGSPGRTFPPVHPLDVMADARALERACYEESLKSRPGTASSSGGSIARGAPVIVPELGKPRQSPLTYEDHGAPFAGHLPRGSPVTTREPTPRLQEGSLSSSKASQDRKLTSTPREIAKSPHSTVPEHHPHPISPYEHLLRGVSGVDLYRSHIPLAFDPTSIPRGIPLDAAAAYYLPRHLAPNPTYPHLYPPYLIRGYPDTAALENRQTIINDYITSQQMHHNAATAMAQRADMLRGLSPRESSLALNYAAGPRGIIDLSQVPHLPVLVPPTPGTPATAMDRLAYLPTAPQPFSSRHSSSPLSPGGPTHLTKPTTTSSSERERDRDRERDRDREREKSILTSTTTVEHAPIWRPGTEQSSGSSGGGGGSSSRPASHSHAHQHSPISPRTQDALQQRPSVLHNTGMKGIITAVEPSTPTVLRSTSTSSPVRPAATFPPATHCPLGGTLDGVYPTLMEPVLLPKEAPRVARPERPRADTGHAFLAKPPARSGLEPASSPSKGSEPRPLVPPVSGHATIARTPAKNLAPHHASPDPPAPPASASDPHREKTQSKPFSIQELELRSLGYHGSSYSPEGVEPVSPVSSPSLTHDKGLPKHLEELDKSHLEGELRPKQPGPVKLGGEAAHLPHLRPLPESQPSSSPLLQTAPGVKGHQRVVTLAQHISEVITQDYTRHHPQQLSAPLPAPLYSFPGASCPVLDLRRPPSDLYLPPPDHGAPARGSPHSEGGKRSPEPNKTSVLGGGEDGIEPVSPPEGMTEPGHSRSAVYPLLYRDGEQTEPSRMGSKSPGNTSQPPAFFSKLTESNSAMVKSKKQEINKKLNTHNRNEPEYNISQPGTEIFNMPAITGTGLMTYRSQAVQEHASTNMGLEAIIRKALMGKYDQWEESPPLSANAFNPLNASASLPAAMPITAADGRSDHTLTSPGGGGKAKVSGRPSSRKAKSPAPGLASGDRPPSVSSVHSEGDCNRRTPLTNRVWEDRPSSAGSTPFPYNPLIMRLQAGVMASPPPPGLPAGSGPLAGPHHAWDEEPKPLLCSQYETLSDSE", "test": "Inhibition of human recombinant HDAC3/NCOR2 using RHKKAc-AMC as substrate measured after 60 mins by fluorescence assay", "type": "protein-complex assay"}, "[7]": {"molecular_target": "T1, Histone deacetylase 8 (Homo sapiens, UniProt Q9BY41)", "T1 sequence (Q9BY41 whole entry)": "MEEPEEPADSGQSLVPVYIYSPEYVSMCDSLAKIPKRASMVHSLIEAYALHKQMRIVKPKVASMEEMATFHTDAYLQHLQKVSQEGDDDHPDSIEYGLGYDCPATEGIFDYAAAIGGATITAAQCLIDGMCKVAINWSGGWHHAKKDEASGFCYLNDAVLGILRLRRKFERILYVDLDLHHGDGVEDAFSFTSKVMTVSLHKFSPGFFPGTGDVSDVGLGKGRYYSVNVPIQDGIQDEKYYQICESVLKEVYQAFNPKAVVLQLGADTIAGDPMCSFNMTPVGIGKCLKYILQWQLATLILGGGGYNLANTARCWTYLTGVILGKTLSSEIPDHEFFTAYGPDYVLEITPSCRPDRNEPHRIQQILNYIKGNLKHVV", "test": "Inhibition of human recombinant HDAC8 using RHKAcKAc-AMC as substrate measured after 60 mins by fluorescence assay"}, "[8]": {"system": "KB7D", "test": "Induction of apoptosis in human KB7D cells assessed as increase in activated gammaH2AX expression at 5 uM measured after 24 hrs by Western blot analysis", "type": "functional, cell-based", "procedure,_shortened": "(§2)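 Resistant KB cells attached overnight, then drug-treated at the stated concentrations and times (24 h or 48 h). Lysates were immunoblotted for cleaved PARP, caspase-3, -8 and -9, and γH2AX, with anti-mouse or anti-rabbit IgG secondaries.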"}, "[9]": {"system": "KB7D", "test": "Induction of apoptosis in human KB7D cells assessed as increase in activated gammaH2AX expression at 0.1 uM measured after 24 hrs by Western blot analysis", "type": "functional, cell-based", "procedure,_shortened": "as §2"}, "[10]": {"system": "KB-VIN", "test": "Induction of apoptosis in human KB-VIN cells assessed as increase in cleaved PARP expression at 0.01 to 0.5 uM by Western blot analysis", "type": "functional, cell-based", "conditions": "dose 0.01-0.5 µM", "procedure,_shortened": "as §2"}, "[11]": {"system": "KB-VIN", "test": "Induction of apoptosis in human KB-VIN cells assessed as increase in cleaved caspase-8 expression at 0.01 to 0.5 uM by Western blot analysis", "type": "functional, cell-based", "conditions": "dose 0.01-0.5 µM", "procedure,_shortened": "as §2"}, "[12]": {"system": "KB-VIN", "test": "Induction of apoptosis in human KB-VIN cells assessed as increase in cleaved caspase-3 expression at 0.01 to 0.5 uM by Western blot analysis", "type": "functional, cell-based", "conditions": "dose 0.01-0.5 µM", "procedure,_shortened": "as §2"}, "[13]": {"system": "KB-VIN", "test": "Induction of apoptosis in human KB-VIN cells assessed as increase in cleaved caspase-9 expression at 0.01 to 0.5 uM by Western blot analysis", "type": "functional, cell-based", "conditions": "dose 0.01-0.5 µM", "procedure,_shortened": "as §2"}},
  "note": "Activity calls are given as the source filed them. No cut-off for these calls is given here.",
  "data": [
    {"smiles": "Nc1ccccc1NC(=O)c1ccc(CCc2ccccc2NS(=O)(=O)c2ccc(Cl)cc2)cc1", "values": [
      {"measurement": "GI50", "setting": "[1]", "result": 448, "unit": "nM"}
    ]},
    {"smiles": "COc1ccc(S(=O)(=O)Nc2ccccc2CCc2ccccc2)cc1", "values": [
      {"measurement": "GI50", "setting": "[1]", "result": 4410, "unit": "nM"}
    ]},
    {"smiles": "COc1ccc(S(=O)(=O)Nc2ccccc2-c2ccc(C(=O)Nc3ccccc3N)cc2)cc1", "values": [
      {"measurement": "GI50", "setting": "[1]", "result": 442, "unit": "nM"}
    ]},
    {"smiles": "COc1ccc(S(=O)(=O)Nc2ccccc2OCc2ccc(C(=O)Nc3ccccc3N)cc2)cc1", "values": [
      {"measurement": "GI50", "setting": "[1]", "result": 60, "unit": "nM"},
      {"measurement": "GI50", "setting": "[2]", "result": 42, "unit": "nM"},
      {"measurement": "GI50", "setting": "[3]", "result": 62, "unit": "nM"},
      {"measurement": "IC50", "setting": "[4]", "result": 5450, "unit": "nM"},
      {"measurement": "IC50", "setting": "[5]", "result": 4950, "unit": "nM"},
      {"measurement": "IC50", "setting": "[6]", "result": 7920, "unit": "nM"},
      {"measurement": "IC50", "setting": "[7]", "result": "> 10000", "unit": "nM"}
    ]},
    {"smiles": "Nc1ccccc1NC(=O)c1ccc(CNC(=O)OCc2cccnc2)cc1", "note": "[ENTINOSTAT]", "values": [
      {"measurement": "GI50", "setting": "[1]", "result": 6630, "unit": "nM"},
      {"measurement": "GI50", "setting": "[2]", "result": 7710, "unit": "nM"},
      {"measurement": "GI50", "setting": "[3]", "result": 5680, "unit": "nM"},
      {"measurement": "Activity", "setting": "[8]", "result": "Active"}
    ]},
    {"smiles": "COc1ccc(S(=O)(=O)Nc2cccnc2Nc2ccc(O)cc2)cc1", "note": "[ABT-751]", "values": [
      {"measurement": "GI50", "setting": "[1]", "result": 801, "unit": "nM"},
      {"measurement": "GI50", "setting": "[2]", "result": 2070, "unit": "nM"},
      {"measurement": "GI50", "setting": "[3]", "result": 444, "unit": "nM"},
      {"measurement": "Activity", "setting": "[9]", "result": "Active"}
    ]},
    {"smiles": "COc1ccc(S(=O)(=O)Nc2cccc(CCc3ccc(C(=O)Nc4ccccc4N)cc3)c2)cc1", "values": [
      {"measurement": "GI50", "setting": "[1]", "result": 678, "unit": "nM"}
    ]},
    {"smiles": "COc1ccc(S(=O)(=O)Nc2ccccc2CCc2ccc(C(=O)Nc3ccccc3)cc2)cc1", "values": [
      {"measurement": "GI50", "setting": "[1]", "result": 137, "unit": "nM"}
    ]},
    {"smiles": "COc1ccc(S(=O)(=O)Nc2ccccc2CCc2ccc(C(=O)Nc3ccccc3N)cc2)cc1", "values": [
      {"measurement": "GI50", "setting": "[1]", "result": 23, "unit": "nM"},
      {"measurement": "GI50", "setting": "[2]", "result": 31, "unit": "nM"},
      {"measurement": "GI50", "setting": "[3]", "result": 22, "unit": "nM"},
      {"measurement": "IC50", "setting": "[4]", "result": 1190, "unit": "nM"},
      {"measurement": "IC50", "setting": "[5]", "result": "> 10000", "unit": "nM"},
      {"measurement": "IC50", "setting": "[6]", "result": 2550, "unit": "nM"},
      {"measurement": "IC50", "setting": "[7]", "result": "> 10000", "unit": "nM"},
      {"measurement": "Activity", "setting": "[10]", "result": "Active"},
      {"measurement": "Activity", "setting": "[11]", "result": "Active"},
      {"measurement": "Activity", "setting": "[12]", "result": "Active"},
      {"measurement": "Activity", "setting": "[13]", "result": "Active"}
    ]},
    {"smiles": "Nc1ccccc1NC(=O)c1ccc(CCc2ccccc2NS(=O)(=O)c2ccc(Br)cc2)cc1", "values": [
      {"measurement": "GI50", "setting": "[1]", "result": 124, "unit": "nM"}
    ]},
    {"smiles": "COc1cccc(S(=O)(=O)Nc2ccccc2CCc2ccc(C(=O)Nc3ccccc3N)cc2)c1", "values": [
      {"measurement": "GI50", "setting": "[1]", "result": 462, "unit": "nM"}
    ]},
    {"smiles": "COc1ccc(S(=O)(=O)Nc2ccccc2CCc2ccc(C(=O)Nc3cc(F)ccc3N)cc2)cc1", "values": [
      {"measurement": "GI50", "setting": "[1]", "result": 66, "unit": "nM"},
      {"measurement": "GI50", "setting": "[2]", "result": 29, "unit": "nM"},
      {"measurement": "GI50", "setting": "[3]", "result": 12, "unit": "nM"},
      {"measurement": "IC50", "setting": "[4]", "result": "> 10000", "unit": "nM"},
      {"measurement": "IC50", "setting": "[5]", "result": 9080, "unit": "nM"},
      {"measurement": "IC50", "setting": "[6]", "result": 1750, "unit": "nM"},
      {"measurement": "IC50", "setting": "[7]", "result": "> 10000", "unit": "nM"},
      {"measurement": "Activity", "setting": "[10]", "result": "Active"},
      {"measurement": "Activity", "setting": "[11]", "result": "Active"},
      {"measurement": "Activity", "setting": "[12]", "result": "Active"},
      {"measurement": "Activity", "setting": "[13]", "result": "Active"}
    ]},
    {"smiles": "N#Cc1ccc(S(=O)(=O)Nc2ccccc2CCc2ccc(C(=O)Nc3ccccc3N)cc2)cc1", "values": [
      {"measurement": "GI50", "setting": "[1]", "result": 790, "unit": "nM"}
    ]}
  ]
}
